Experimental data from ChEMBL document CHEMBL1125788, “Synthesis and ocular antihypertensive activity of new imidazolidine derivatives containing a beta-blocking side chain” (J Med Chem, 1991).
Activity calls are given as the source filed them.

Tests used:
[1] = target: T1, Alpha-1A adrenergic receptor (Rattus norvegicus) (UniProt P43140)
T1 sequence (whole entry): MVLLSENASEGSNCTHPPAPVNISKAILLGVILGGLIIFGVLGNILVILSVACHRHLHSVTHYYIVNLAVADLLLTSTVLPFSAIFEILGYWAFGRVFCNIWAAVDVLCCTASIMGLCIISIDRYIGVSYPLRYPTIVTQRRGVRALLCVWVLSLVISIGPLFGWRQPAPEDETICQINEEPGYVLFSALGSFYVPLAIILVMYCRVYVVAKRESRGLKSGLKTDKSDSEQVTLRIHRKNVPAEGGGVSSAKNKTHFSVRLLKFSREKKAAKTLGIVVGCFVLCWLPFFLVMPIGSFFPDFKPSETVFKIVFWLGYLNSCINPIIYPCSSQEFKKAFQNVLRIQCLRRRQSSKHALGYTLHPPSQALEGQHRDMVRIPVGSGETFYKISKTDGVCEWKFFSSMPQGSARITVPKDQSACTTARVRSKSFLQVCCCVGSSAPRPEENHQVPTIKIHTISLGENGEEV

[2] = target: T1, Alpha-1A adrenergic receptor (Rattus norvegicus); experiment: The compound was tested for alpha-adrenergic activity against Alpha-1 adrenergic receptor from rat aorta;IN- Inactive up to a concentration of 1*10e-3 M
Summary of the method: (§1)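 Isolated rat aorta strips at 2 g resting tension, stabilized about 1 h. Beta-receptors blocked with propranolol 10^-6 mol/L for 30 min. Cumulative norepinephrine curve (10^-10 to 10^-7 mol/L) with ascorbic acid 1.13 × 10^-6 mol/L present. ED50 by Ariens–Van Rossum. Intrinsic activity = maximum response relative to norepinephrine. Antagonism as pA2 (Schild) or, if non-competitive, pD'2.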

[3] = target: T2, Adrenergic receptor alpha-2 (Homo sapiens) (UniProt P08913+P18825+P18089); experiment: The compound was tested for alpha-adrenergic activity against alpha-2 adrenergic receptor from guinea pig vas up to a concentration of 1*10e-3 M; settings: Cavia porcellus; target entry is the homologue from another species
[4] = target: T2, Adrenergic receptor alpha-2 (Homo sapiens); settings: Cavia porcellus
[5] = target: T1, Alpha-1A adrenergic receptor (Rattus norvegicus); experiment: Intrinsic activity expressed as ratio of maximum responses to the compound to the maximum response to norepinephrine; IN-Inactive up to a concentration of 1*10e-3 M; assay type: functional
Summary of the method: as §1

[6] = target: T3, Beta-1 adrenergic receptor (Cavia porcellus, UniProt B0FL73); experiment: The compound was tested for beta-adrenergic activity against Beta-1 adrenergic receptor from guinea pig right atria; settings: read-out: pA2 (converted)
Summary of the method: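 Spontaneously beating isolated right atria (chronotropy) from guinea pigs of 300-500 g. Phentolamine 3.15 × 10^-4 mmol/L in bath. Isoprenaline cumulative curves with ascorbic acid 1.13 × 10^-6 mol/L, before and after 30 min antagonist preincubation. Reported as pA2 or pD'2.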

[7] = target: T4, Alpha-1A adrenergic receptor (Rattus norvegicus, UniProt P43140); experiment: The compound was tested for alpha-adrenergic activity against Alpha-1 adrenergic receptor from rat aorta.; settings: read-out: pA2 (converted)
T4 sequence (P43140 whole entry): T1 sequence (whole entry)
Summary of the method: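 Isolated rat aorta strips at 2 g resting tension, stabilized about 1 h. Beta-receptors blocked with propranolol 10^-6 mol/L for 30 min. ED50 by Ariens–Van Rossum. Intrinsic activity = maximum response relative to norepinephrine. Antagonism as pA2 (Schild) or, if non-competitive, pD'2.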

[8] = target: T3, Beta-1 adrenergic receptor; experiment: The compound was tested for beta-adrenergic activity against Beta-1 adrenergic receptor from guinea pig left atria; settings: read-out: pA2 (converted)
Summary of the method: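 Electrically paced isolated left atria (inotropy) from guinea pigs of 300-500 g, 2.5 Hz, 5 ms pulses at 50% above threshold. Phentolamine 3.15 × 10^-4 mmol/L in bath. Cumulative isoprenaline curves with ascorbic acid 1.13 × 10^-6 mol/L, before and after 30 min antagonist preincubation. Reported as pA2 or pD'2.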

[9] = target: Beta-2 adrenergic receptor (Cavia porcellus, UniProt Q8K4Z4); experiment: The compound was tested for beta-adrenergic activity against Beta-2 adrenergic receptor from guinea pig trachea.
[10] = target: Beta-2 adrenergic receptor (Cavia porcellus) (UniProt Q8K4Z4)
[11] = target: T1, Alpha-1A adrenergic receptor (Rattus norvegicus); experiment: Intrinsic activity expressed as ratio of maximum responses to the compound to the maximum response to norepinephrine; IN-Inactive up to a concentration of 1*10e-4 M; assay type: functional
Summary of the method: as §1

[12] = target: T1, Alpha-1A adrenergic receptor (Rattus norvegicus); remark: listed apart in the source
[13] = target: T5, Adrenergic receptor alpha-2 (Homo sapiens, UniProt P08913+P18825+P18089); experiment: The compound was tested for alpha-adrenergic activity against alpha-2 adrenergic receptor from guinea pig vas deferens.; parameters: species or system Cavia porcellus; settings: target entry is the homologue from another species
T5 sequence (P08913 whole entry): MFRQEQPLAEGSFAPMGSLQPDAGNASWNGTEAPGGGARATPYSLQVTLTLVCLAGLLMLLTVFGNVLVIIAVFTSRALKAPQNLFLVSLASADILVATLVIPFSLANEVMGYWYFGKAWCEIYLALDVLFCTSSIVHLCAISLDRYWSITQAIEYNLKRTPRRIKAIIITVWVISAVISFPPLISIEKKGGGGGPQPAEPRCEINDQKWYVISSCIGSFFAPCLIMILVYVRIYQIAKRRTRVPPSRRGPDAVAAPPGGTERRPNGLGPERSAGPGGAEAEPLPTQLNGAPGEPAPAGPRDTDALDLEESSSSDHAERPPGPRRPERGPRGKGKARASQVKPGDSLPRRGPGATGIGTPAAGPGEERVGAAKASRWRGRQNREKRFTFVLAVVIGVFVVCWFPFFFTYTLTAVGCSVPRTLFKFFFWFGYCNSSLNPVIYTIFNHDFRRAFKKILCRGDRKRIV
T5 sequence (P18825 whole entry): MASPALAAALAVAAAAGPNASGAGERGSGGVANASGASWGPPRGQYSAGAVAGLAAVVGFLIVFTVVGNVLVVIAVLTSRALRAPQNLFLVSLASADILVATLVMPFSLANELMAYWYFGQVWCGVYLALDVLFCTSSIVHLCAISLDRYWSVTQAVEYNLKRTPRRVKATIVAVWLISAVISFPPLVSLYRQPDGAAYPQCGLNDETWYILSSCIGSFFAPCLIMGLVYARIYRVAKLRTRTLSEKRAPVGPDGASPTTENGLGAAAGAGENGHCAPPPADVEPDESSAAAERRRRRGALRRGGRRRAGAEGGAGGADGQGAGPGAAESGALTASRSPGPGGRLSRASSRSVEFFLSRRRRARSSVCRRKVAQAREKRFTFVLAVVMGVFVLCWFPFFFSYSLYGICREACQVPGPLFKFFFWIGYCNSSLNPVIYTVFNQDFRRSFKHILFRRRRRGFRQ
T5 sequence (P18089 whole entry): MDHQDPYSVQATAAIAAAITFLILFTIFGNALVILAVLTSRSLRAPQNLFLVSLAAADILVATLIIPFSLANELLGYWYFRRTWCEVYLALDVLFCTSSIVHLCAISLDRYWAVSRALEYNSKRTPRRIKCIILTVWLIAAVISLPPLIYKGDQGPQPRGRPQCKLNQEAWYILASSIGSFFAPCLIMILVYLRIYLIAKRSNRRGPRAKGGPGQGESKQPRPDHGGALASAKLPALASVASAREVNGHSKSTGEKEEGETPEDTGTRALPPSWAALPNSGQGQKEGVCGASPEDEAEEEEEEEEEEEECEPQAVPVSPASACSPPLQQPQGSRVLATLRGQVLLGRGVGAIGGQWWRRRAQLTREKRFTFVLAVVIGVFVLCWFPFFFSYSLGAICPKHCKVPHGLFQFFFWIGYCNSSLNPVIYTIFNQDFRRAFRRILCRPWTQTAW

[14] = target: T1, Alpha-1A adrenergic receptor (Rattus norvegicus); remark: listed apart in the source
[15] = target: T1, Alpha-1A adrenergic receptor (Rattus norvegicus); remark: listed apart in the source
[16] = target: T2, Adrenergic receptor alpha-2 (Homo sapiens); settings: Cavia porcellus; remark: listed apart in the source
[17] = target: T1, Alpha-1A adrenergic receptor (Rattus norvegicus); experiment: Intrinsic activity expressed as ratio of maximum responses to the compound to the maximum response to norepinephrine; IN-Inactive up to a concentration of 1*10e-5 M; assay type: functional
Summary of the method: as §1

[18] = target: T2, Adrenergic receptor alpha-2 (Homo sapiens); settings: Cavia porcellus; remark: listed apart in the source

Chain of Beta-2 adrenergic receptor (Q8K4Z4 whole entry): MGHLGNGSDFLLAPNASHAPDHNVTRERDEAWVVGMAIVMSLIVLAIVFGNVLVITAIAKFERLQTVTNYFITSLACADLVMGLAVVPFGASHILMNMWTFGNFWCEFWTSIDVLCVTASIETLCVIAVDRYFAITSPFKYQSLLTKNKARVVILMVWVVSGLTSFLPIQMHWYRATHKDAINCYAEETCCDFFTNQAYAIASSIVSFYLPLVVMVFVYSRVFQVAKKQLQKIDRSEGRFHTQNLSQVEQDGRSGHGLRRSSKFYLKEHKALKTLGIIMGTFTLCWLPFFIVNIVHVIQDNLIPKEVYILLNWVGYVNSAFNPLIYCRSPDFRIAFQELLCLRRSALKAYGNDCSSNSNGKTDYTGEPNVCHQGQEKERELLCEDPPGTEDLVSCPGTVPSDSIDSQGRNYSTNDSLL
T3 sequence (B0FL73 whole entry): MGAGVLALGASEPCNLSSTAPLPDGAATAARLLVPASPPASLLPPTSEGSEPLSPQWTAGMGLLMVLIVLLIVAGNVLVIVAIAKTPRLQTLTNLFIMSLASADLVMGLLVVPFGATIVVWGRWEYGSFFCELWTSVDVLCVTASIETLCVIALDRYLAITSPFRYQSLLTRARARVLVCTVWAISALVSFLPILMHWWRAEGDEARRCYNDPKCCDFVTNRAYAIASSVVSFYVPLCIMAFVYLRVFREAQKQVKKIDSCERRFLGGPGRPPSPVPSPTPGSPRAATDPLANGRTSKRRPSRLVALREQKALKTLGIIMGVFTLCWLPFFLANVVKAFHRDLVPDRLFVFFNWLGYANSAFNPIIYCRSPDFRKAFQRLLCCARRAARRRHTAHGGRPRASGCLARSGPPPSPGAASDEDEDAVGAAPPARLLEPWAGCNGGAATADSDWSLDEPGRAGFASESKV
Chain of Beta-2 adrenergic receptor (Cavia porcellus) (Q8K4Z4 whole entry, looked up): as the sequence (Q8K4Z4 whole entry) above

| SMILES | pD2 [4] | Kb [6] [µM] | Kb [7] [µM] | Kb [8] [µM] | Kb [9] [µM] | also measured |
| --- | --- | --- | --- | --- | --- | --- |
| Clc1cccc(Cl)c1NC1=NCCN1 | – | – | – | – | – | pD2 [1]: 7.84 |
| C/C(=N\OCC(O)CNC(C)(C)C)c1cc(Cl)c(NC2=NCCN2)c(Cl)c1 (stereo in doubt; 3) [listing 1 of 2 here] | 4.63 | – | – | – | – | pD2 [2]: inactive; pA2 [3]: inactive; Intrinsic activity [5]: inactive |
| C/C(=N\OCC(O)CNC(C)(C)C)c1cc(Cl)c(NC2=NCCN2)c(Cl)c1 (single isomer, unassigned; (+)) [listing 1 of 2 here] | – | 50.1 | 7.94 | 50.1 | 79.4 | – |
| C/C(=N\OCC(O)CNC(C)(C)C)c1cc(Cl)c(NC2=NCCN2)c(Cl)c1 (stereo in doubt; (-)-3) [listing 1 of 2 here] | 4.9 | – | – | – | – | pD2 [2]: inactive; pA2 [3]: inactive; Intrinsic activity [5]: inactive |
| C/C(=N\OCC(O)CNC(C)(C)C)c1cc(Cl)c(NC2=NCCN2)c(Cl)c1 (single isomer, unassigned; (+)) [listing 2 of 2 here] | 5.1 | – | – | – | – | pD2 [2]: inactive; pA2 [3]: inactive; Intrinsic activity [5]: inactive |
| Clc1cccc(Cl)c1N=C1NCCN1 [CLONIDINE] | – | 39.8 | – | 63.1 | – | – |
| C/C(=N\OCC(O)CNC(C)(C)C)c1cc(Cl)c(NC2=NCCN2)c(Cl)c1 (stereo in doubt; (-)-3) [listing 2 of 2 here] | – | 50.1 | 12.6 | 25.1 | 100 | – |
| CC(C)(C)NCC(O)COc1cc(Cl)c(NC2=NCCN2)c(Cl)c1 (stereo unspecified) | 3.52 | 50.1 | > 63.1 | > 100 | – | pA2 [10]: inactive; Intrinsic activity [11]: inactive; pD2 [12]: inactive; pA2 [13]: 5.12 |
| CC(C)(C)NCC(O)COCC1CN=C(Nc2c(Cl)cccc2Cl)N1 (stereo unspecified) | 6.4 | 1.02 | – | > 10 | – | pA2 [10]: inactive; pD2 [14]: inactive; pA2 [15]: inactive; pA2 [16]: inactive; Intrinsic activity [17]: inactive |
| C/C(=N\OCC(O)CNC(C)(C)C)c1cc(Cl)c(NC2=NCCN2)c(Cl)c1 (stereo in doubt; 3) [listing 2 of 2 here] | – | 39.8 | 4.07 | 39.8 | 100 | – |
| C/C(=N\OCC(O)CNC(C)(C)C)c1cc(Cl)c(OC(C)C2=NCCN2)c(Cl)c1 (stereo unspecified) | 3.93 | 1.48 | 3.98 | 1.45 | 15.8 | Intrinsic activity [11]: inactive; pD2 [12]: inactive; pA2 [18]: inactive |
